Values after ≈ are worked out from the molar mass of the structure shown. Active and inactive are the calls of the source. The calls are words filed in the database; no cut-off is given here.
Experiments:
[1] = Upregulation of Bax gene expression in human A549 cells assessed as fold increase by qRT-PCR analysis; type: functional
Procedure, shortened: (§1)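 A549/ATCC cells treated, total RNA DNase-treated and checked by 260/280 ratio (1.8–2.1). Reverse transcription with oligo-dT and MuLV RT: 25 °C 10 min, 42 °C 1 h, 99 °C 5 min. qPCR of 40 cycles (95 °C 15 s, 55 °C 30 s, 72 °C 30 s) followed by melt curve. Relative expression by the 2−ΔΔCT method, mean ± SEM.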

A549 [2] = assay: Downregulation of Bcl-2 gene expression in human A549 cells by qRT-PCR analysis; type: functional, cell-based; procedure, shortened: as §1
[3] = Upregulation of p53 gene expression in human A549 cells assessed as fold increase by qRT-PCR analysis; type: functional; procedure, shortened: as §1
OVCAR-8 = assay: Antiproliferative activity against human OVCAR-8 cells assessed as growth inhibition incubated for 48 hrs by SRB method; type: functional
Procedure, shortened: (§2)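 NCI-60 five-dose screen at 0.01, 0.1, 1, 10 and 100 μM, triplicate wells per dose. Cells were in RPMI 1640 with 5% FBS and 2 mM L-glutamine, pre-grown 24 h and then treated for 48 h at 37 °C. Read-out was TCA fixation and SRB absorbance at 515 nm.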

A549 [4] = assay: Antiproliferative activity against human A549 cells assessed as growth inhibition at 10 uM incubated for 48 hrs by SRB method; type: functional; conditions: read-out: GI
Procedure, shortened: (§3)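 NCI-60 one-dose screen at 10 μM. Cells were grown in RPMI 1640 with 5% FBS and 2 mM L-glutamine and plated at 5000–40 000 cells/well for 24 h. Drug exposure was 48 h at 37 °C, 5% CO2. Cells were fixed with TCA, stained with 0.4% SRB and read at 515 nm. Growth is expressed as percent of untreated control and time-zero plates.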

UACC-257 = assay: Antiproliferative activity against human UACC-257 cells assessed as growth inhibition incubated for 48 hrs by SRB method; type: functional; procedure, shortened: as §2
NCI-H23 = assay: Antiproliferative activity against human NCI-H23 cells assessed as growth inhibition incubated for 48 hrs by SRB method; type: functional; procedure, shortened: as §2
Escherichia coli = assay: Antimicrobial activity against Escherichia coli ATCC 25922 by broth microdilution method
SK-MEL-2 = assay: Antiproliferative activity against human SK-MEL-2 cells assessed as growth inhibition incubated for 48 hrs by SRB method; type: functional; procedure, shortened: as §2
LOX IMVI = assay: Antiproliferative activity against human LOX IMVI cells assessed as growth inhibition at 10 uM incubated for 48 hrs by SRB method; type: functional; conditions: read-out: GI; procedure, shortened: as §3
HOP-92 [5] = assay: Antiproliferative activity against human HOP-92 cells assessed as growth inhibition incubated for 48 hrs by SRB method; type: functional; procedure, shortened: as §2
Candida albicans = assay: Antimicrobial activity against Candida albicans ATCC 10231 by broth microdilution method
HOP-92 [6] = assay: Antiproliferative activity against human HOP-92 cells assessed as growth inhibition at 10 uM incubated for 48 hrs by SRB method; type: functional; conditions: read-out: GI; procedure, shortened: as §3
SK-OV-3 = assay: Antiproliferative activity against human SK-OV-3 cells assessed as growth inhibition at 10 uM incubated for 48 hrs by SRB method; type: functional; conditions: read-out: GI; procedure, shortened: as §3
MDA-MB-468 [7] = assay: Antiproliferative activity against human MDA-MB-468 cells assessed as growth inhibition at 10 uM incubated for 48 hrs by SRB method; type: functional; conditions: read-out: GI; procedure, shortened: as §3
SF-268 = assay: Antiproliferative activity against human SF-268 cells assessed as growth inhibition incubated for 48 hrs by SRB method; type: functional; procedure, shortened: as §2
U-251 = assay: Antiproliferative activity against human U-251 cells assessed as growth inhibition at 10 uM incubated for 48 hrs by SRB method; type: functional; conditions: read-out: GI; procedure, shortened: as §3
NCI-H226 = assay: Antiproliferative activity against human NCI-H226 cells assessed as growth inhibition at 10 uM incubated for 48 hrs by SRB method; type: functional; conditions: read-out: GI; procedure, shortened: as §3
SF-295 = assay: Antiproliferative activity against human SF-295 cells assessed as growth inhibition incubated for 48 hrs by SRB method; type: functional; procedure, shortened: as §2
SN12C = assay: Antiproliferative activity against human SN12C cells assessed as growth inhibition incubated for 48 hrs by SRB method; type: functional; procedure, shortened: as §2
MCF7 [8] = assay: Antiproliferative activity against human MCF7 cells assessed as growth inhibition at 10 uM incubated for 48 hrs by SRB method; type: functional; conditions: read-out: GI; procedure, shortened: as §3
CAKI-1 = assay: Antiproliferative activity against human CAKI-1 cells assessed as growth inhibition incubated for 48 hrs by SRB method; type: functional; procedure, shortened: as §2
MCF7 [9] = assay: Antiproliferative activity against human MCF7 cells assessed as growth inhibition incubated for 48 hrs by SRB method; type: functional; procedure, shortened: as §2
PC-3 = assay: Antiproliferative activity against human PC-3 cells assessed as growth inhibition incubated for 48 hrs by SRB method; type: functional; procedure, shortened: as §2
DU-145 = assay: Antiproliferative activity against human DU-145 cells assessed as growth inhibition at 10 uM incubated for 48 hrs by SRB method; type: functional; conditions: read-out: GI; procedure, shortened: as §3
NCI/ADR-RES = assay: Antiproliferative activity against human NCI-ADR-RES cells assessed as growth inhibition at 10 uM incubated for 48 hrs by SRB method; type: functional; conditions: read-out: GI; procedure, shortened: as §3
SK-MEL-28 = assay: Antiproliferative activity against human SK-MEL-28 cells assessed as growth inhibition incubated for 48 hrs by SRB method; type: functional; procedure, shortened: as §2
SNB-75 = assay: Antiproliferative activity against human SNB-75 cells assessed as growth inhibition incubated for 48 hrs by SRB method; type: functional; procedure, shortened: as §2
UACC-62 = assay: Antiproliferative activity against human UACC-62 cells assessed as growth inhibition incubated for 48 hrs by SRB method; type: functional
Procedure, shortened: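 NCI-60 five-dose screen at 0.01, 0.1, 1, 10 and 100 μM, triplicate wells per dose. Cells grown in RPMI 1640/5% FBS, preincubated 24 h, then exposed 48 h at 37 °C. TCA fixation, SRB stain, A515.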

MDA-MB-468 [10] = assay: Antiproliferative activity against human MDA-MB-468 cells assessed as growth inhibition incubated for 48 hrs by SRB method; type: functional; procedure, shortened: as §2
786-0 = assay: Antiproliferative activity against human 786-0 cells assessed as growth inhibition at 10 uM incubated for 48 hrs by SRB method; type: functional; conditions: read-out: GI; procedure, shortened: as §3
BT-549 = assay: Antiproliferative activity against human BT-549 cells assessed as growth inhibition at 10 uM incubated for 48 hrs by SRB method; type: functional; conditions: read-out: GI; procedure, shortened: as §3
EKVX = assay: Antiproliferative activity against human EKVX cells assessed as growth inhibition incubated for 48 hrs by SRB method; type: functional; procedure, shortened: as §2
UO-31 = assay: Antiproliferative activity against human UO-31 cells assessed as growth inhibition at 10 uM incubated for 48 hrs by SRB method; type: functional; conditions: read-out: GI
Procedure, shortened: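 NCI-60 one-dose screen at 10 μM. Cells grown in RPMI 1640 with 5% FBS and 2 mM L-glutamine, plated at 5000–40 000 cells/well and preincubated 24 h at 37 °C, 5% CO2. Drug exposure 48 h. Fixed with TCA and stained with 0.4% SRB, absorbance read at 515 nm. Percent growth calculated against untreated control and time-zero plates.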

Staphylococcus aureus = assay: Antimicrobial activity against Staphylococcus aureus ATCC 29213 by broth microdilution method
M14 = assay: Antiproliferative activity against human M14 cells assessed as growth inhibition incubated for 48 hrs by SRB method; type: functional; procedure, shortened: as §2
HOP-62 = assay: Antiproliferative activity against human HOP-62 cells assessed as growth inhibition at 10 uM incubated for 48 hrs by SRB method; type: functional; conditions: read-out: GI; procedure, shortened: as §3

Question: Which “fold change (FC)” value [1] does the source give for `COc1cccc2c1C(=O)c1c(O)c3c(c(O)c1C2=O)C[C@@](O)(C(=O)CO)C[C@@H]3O[C@H]1C[C@H](N)[C@H](O)[C@H](C)O1` [DOXORUBICIN] here?
Answer: Its value is 3.

Question: And the Activity (A549 [2])?
Answer: The Activity was “Active”.

Question: What about the “fold change (FC)” value [3] of the same compound?
Answer: The value was 3.

Question: Which GI50 (OVCAR-8) does the source give for `O=c1ccc(/C=C/c2ccc(NC(=S)Nc3cccc(Br)c3)cc2)n[nH]1` here?
Answer: Its GI50 is 3.47 µM.

Question: And the inhibition of growth at 10 µM (A549 [4])?
Answer: The inhibition of growth at 10 µM was 74%.

Question: And the GI50 (UACC-257)?
Answer: Its GI50 is 3.24 µM.

Question: And the GI50 (NCI-H23)?
Answer: Its GI50 is 3.54 µM.

Question: What about the MIC (Escherichia coli) of the same compound?
Answer: The MIC was 512 µg/mL (≈ 1200 µM).

Question: And the GI50 (SK-MEL-2)?
Answer: The GI50 was 1.86 µM.

Question: And the inhibition of growth at 10 µM (LOX IMVI)?
Answer: Its inhibition of growth at 10 µM is 88.8%.

Question: And the GI50 (HOP-92 [5])?
Answer: Its GI50 is 2.51 µM.

Question: And the MIC (Candida albicans)?
Answer: Its MIC is 512 µg/mL (≈ 1200 µM).

Question: What about the inhibition of growth at 10 µM (HOP-92 [6]) of the same compound?
Answer: Its inhibition of growth at 10 µM is 100%.

Question: And the inhibition of growth at 10 µM (SK-OV-3)?
Answer: The inhibition of growth at 10 µM was 82.6%.

Question: And the inhibition of growth at 10 µM (MDA-MB-468 [7])?
Answer: Its inhibition of growth at 10 µM is 88.1%.

Question: What about the GI50 (SF-268) of the same compound?
Answer: The GI50 was 2.82 µM.

Question: What about the inhibition of growth at 10 µM (U-251) of the same compound?
Answer: The inhibition of growth at 10 µM was 100%.

Question: And the inhibition of growth at 10 µM (NCI-H226)?
Answer: Its inhibition of growth at 10 µM is 88.2%.

Question: What about the GI50 (SF-295) of the same compound?
Answer: The GI50 was 2.69 µM.

Question: What about the GI50 (SN12C) of the same compound?
Answer: Its GI50 is 3.02 µM.

Question: And the inhibition of growth at 10 µM (MCF7 [8])?
Answer: The inhibition of growth at 10 µM was 72.7%.

Question: And the GI50 (CAKI-1)?
Answer: Its GI50 is 2.57 µM.

Question: What about the GI50 (MCF7 [9]) of the same compound?
Answer: Its GI50 is 2.44 µM.

Question: And the GI50 (PC-3)?
Answer: Its GI50 is 3.63 µM.

Question: What about the inhibition of growth at 10 µM (DU-145) of the same compound?
Answer: The inhibition of growth at 10 µM was 91.5%.

Question: And the inhibition of growth at 10 µM (NCI/ADR-RES)?
Answer: Its inhibition of growth at 10 µM is 85.7%.

Question: And the GI50 (SK-MEL-28)?
Answer: Its GI50 is 2 µM.

Question: What about the GI50 (SNB-75) of the same compound?
Answer: The GI50 was 3.98 µM.

Question: What about the GI50 (UACC-62) of the same compound?
Answer: The GI50 was 2.34 µM.

Question: And the GI50 (MDA-MB-468 [10])?
Answer: The GI50 was 1.66 µM.

Question: And the inhibition of growth at 10 µM (786-0)?
Answer: The inhibition of growth at 10 µM was 88.2%.

Question: What about the inhibition of growth at 10 µM (BT-549) of the same compound?
Answer: Its inhibition of growth at 10 µM is 95.5%.

Question: And the GI50 (EKVX)?
Answer: Its GI50 is 3.54 µM.

Question: What about the inhibition of growth at 10 µM (UO-31) of the same compound?
Answer: The inhibition of growth at 10 µM was 76.2%.

Question: And the MIC (Staphylococcus aureus)?
Answer: Its MIC is 128 µg/mL (≈ 300 µM).

Question: What about the GI50 (M14) of the same compound?
Answer: Its GI50 is 2.57 µM.

Question: What about the inhibition of growth at 10 µM (HOP-62) of the same compound?
Answer: The inhibition of growth at 10 µM was 98.1%.

From ChEMBL document CHEMBL6083209, “Pyridazinone-based derivatives as anticancer agents endowed with anti-microbial activity: molecular design, synthesis, and biological investigation” (RSC Med Chem, 2024)
